Measured values reported in ChEMBL document CHEMBL3286317, “Synthesis and biological evaluation of a unique heparin mimetic hexasaccharide for structure-activity relationship studies” (J Med Chem, 2014).
Active and inactive are the calls of the source. No cut-off for these calls is given here.

How the values were obtained:
[1] = molecular target: T1, Heparanase (Homo sapiens) (UniProt Q9Y251); test: Inhibition of recombinant heparanase (unknown origin) using biotin-cryptate-labeled heparan sulfate as substrate at 0.03 to 8 mg/ml preincubated for 15 mins prior to substrate challenge by TR-FRET assay
T1 sequence (whole entry): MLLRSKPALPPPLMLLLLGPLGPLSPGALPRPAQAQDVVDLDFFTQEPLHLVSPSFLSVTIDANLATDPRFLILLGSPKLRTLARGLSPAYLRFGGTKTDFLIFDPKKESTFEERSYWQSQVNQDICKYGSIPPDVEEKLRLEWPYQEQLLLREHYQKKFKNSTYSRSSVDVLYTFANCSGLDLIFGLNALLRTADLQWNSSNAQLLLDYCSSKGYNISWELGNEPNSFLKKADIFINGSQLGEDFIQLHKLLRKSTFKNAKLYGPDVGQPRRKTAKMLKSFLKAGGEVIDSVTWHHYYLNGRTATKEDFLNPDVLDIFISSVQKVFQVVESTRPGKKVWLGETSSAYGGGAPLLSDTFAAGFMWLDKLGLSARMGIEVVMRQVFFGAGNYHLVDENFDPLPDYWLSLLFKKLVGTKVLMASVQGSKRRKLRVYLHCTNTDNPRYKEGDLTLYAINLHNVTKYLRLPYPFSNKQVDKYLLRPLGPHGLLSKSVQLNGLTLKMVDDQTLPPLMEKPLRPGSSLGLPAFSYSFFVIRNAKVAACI
Outline: (§1)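 Recombinant heparanase was preincubated with compound at various concentrations for 15 min at 37 °C. It was then added to biotin-cryptate-labeled heparan sulfate substrate with streptavidin-XL665 for 1 h at 37 °C. Read-out was TR-FRET between europium cryptate and XL665.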

[2] = molecular target: T2, Secreted frizzled-related protein 1 (Homo sapiens, UniProt Q8N474); test: Binding affinity to human recombinant sFRP1 by surface plasmon resonance assay
T2 sequence (Q8N474 whole entry): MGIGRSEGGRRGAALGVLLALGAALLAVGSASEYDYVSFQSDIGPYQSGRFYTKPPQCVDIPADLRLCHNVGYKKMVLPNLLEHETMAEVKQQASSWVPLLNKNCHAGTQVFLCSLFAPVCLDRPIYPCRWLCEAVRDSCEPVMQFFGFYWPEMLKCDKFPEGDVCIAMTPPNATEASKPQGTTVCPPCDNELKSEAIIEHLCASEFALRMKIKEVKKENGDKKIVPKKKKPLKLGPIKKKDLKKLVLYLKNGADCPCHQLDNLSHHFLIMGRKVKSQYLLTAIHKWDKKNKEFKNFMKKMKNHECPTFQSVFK
Outline: (§2)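 Biotinylated low-molecular-weight heparin was captured on a neutravidin surface. Protein at varying concentrations was mixed with a hexasaccharide dilution series and injected. Free protein was read from a quadratic slope-vs-concentration standard curve. KD = [P_free][H_total]/[P_bound], averaged over three hexasaccharide concentrations.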

[3] = Binding affinity to human recombinant IL-23 by surface plasmon resonance assay; outline: as §2
[4] = molecular target: Fibroblast growth factor 2 (Homo sapiens, UniProt P09038); test: Binding affinity to human recombinant FGF2 by surface plasmon resonance assay; outline: as §2
Chain of Fibroblast growth factor 2 (P09038 143-288 limits assumed): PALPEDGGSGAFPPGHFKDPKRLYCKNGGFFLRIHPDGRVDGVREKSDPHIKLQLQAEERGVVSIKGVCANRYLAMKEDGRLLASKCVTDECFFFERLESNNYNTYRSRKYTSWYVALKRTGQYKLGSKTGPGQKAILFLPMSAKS

Interferon gamma = molecular target: T3, Interferon gamma (Homo sapiens, UniProt P01579); test: Binding affinity to human recombinant IFN-gamma by surface plasmon resonance assay; outline: as §2
T3 sequence (P01579 whole entry): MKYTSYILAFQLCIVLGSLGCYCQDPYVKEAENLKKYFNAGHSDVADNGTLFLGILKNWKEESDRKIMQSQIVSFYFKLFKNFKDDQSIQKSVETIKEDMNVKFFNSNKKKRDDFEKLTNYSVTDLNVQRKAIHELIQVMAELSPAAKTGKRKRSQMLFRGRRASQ

[5] = molecular target: Fibroblast growth factor 1 (Homo sapiens, UniProt P05230); test: Binding affinity to human recombinant FGF1 by surface plasmon resonance assay; outline: as §2
Chain of Fibroblast growth factor 1 (P05230 whole entry): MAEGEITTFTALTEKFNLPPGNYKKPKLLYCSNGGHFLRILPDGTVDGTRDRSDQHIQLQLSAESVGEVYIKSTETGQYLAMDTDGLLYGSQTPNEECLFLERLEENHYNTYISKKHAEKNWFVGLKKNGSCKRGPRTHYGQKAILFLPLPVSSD

[6] = molecular target: T1, Heparanase (Homo sapiens); test: Inhibition of recombinant heparanase (unknown origin) using biotin-cryptate-labeled heparan sulfate as substrate at 8.3 mg/ml preincubated for 15 mins prior to substrate challenge by TR-FRET assay; outline: as §1
[7] = molecular target: Stromal cell-derived factor 1 (Homo sapiens, UniProt P48061); test: Binding affinity to human recombinant CXCL12 by surface plasmon resonance assay; outline: as §2
Chain of Stromal cell-derived factor 1 (P48061 whole entry): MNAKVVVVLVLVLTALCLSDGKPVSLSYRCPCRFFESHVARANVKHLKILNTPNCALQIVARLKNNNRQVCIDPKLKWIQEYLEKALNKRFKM

Platelet factor 4 = molecular target: T4, Platelet factor 4 (Homo sapiens, UniProt P02776); test: Binding affinity to human recombinant CXCL4 by surface plasmon resonance assay; outline: as §2
T4 sequence (P02776 whole entry): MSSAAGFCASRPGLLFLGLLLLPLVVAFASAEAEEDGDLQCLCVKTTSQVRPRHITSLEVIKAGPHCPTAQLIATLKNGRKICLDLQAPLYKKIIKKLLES

[8] = molecular target: T1, Heparanase (Homo sapiens); test: Inhibition of recombinant heparanase (unknown origin) using biotin-cryptate-labeled heparan sulfate as substrate at 4.2 mg/ml preincubated for 15 mins prior to substrate challenge by TR-FRET assay; outline: as §1
C-C motif chemokine 2 = C-C motif chemokine 2 (Homo sapiens, UniProt P13500); test: Binding affinity to human recombinant CCL2 by surface plasmon resonance assay; outline: as §2
Chain of C-C motif chemokine 2 (P13500 whole entry): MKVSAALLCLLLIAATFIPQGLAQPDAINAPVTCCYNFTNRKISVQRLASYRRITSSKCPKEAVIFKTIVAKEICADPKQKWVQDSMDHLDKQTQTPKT

Protein Wnt-3a = Protein Wnt-3a (Homo sapiens, UniProt P56704); test: Binding affinity to human recombinant WNT3A by surface plasmon resonance assay; outline: as §2
Chain of Protein Wnt-3a (P56704 whole entry): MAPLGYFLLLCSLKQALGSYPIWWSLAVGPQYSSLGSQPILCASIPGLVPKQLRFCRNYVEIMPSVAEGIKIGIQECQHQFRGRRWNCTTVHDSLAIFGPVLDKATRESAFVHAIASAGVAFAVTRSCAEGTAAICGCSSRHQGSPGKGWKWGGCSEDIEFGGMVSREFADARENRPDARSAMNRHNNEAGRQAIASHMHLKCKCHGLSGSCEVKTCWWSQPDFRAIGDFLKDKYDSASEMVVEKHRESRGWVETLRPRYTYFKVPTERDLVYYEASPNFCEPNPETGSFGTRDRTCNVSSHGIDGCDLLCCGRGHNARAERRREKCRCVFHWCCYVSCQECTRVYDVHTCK

Row | SMILES | inhibition [1] | Kd [2] [µM] | Kd [3] [µM] | Kd [4] [µM] | Kd (Interferon gamma) [µM] | Kd [5] [µM] | Imax [6] [%] | Kd [7] [µM] | Kd (Platelet factor 4) [µM] | Imax [8] [%] | Kd (C-C motif chemokine 2) [µM] | Kd (Protein Wnt-3a) [µM]
1 | NCCCCCO[C@H]1O[C@H](CO)[C@@H](O[C@@H]2O[C@@H](C(=O)O)[C@@H](O[C@H]3O[C@H](CO)[C@@H](O[C@@H]4O[C@@H](C(=O)O)[C@@H](O[C@H]5O[C@H](CO)[C@@H](O[C@@H]6O[C@@H](C(=O)O)[C@@H](O)[C@H](O)[C@H]6OS(=O)(=O)O)[C@H](O)[C@H]5NS(=O)(=O)O)[C@H](O)[C@H]4OS(=O)(=O)O)[C@H](O)[C@H]3NS(=O)(=O)O)[C@H](O)[C@H]2OS(=O)(=O)O)[C@H](O)[C@H]1NS(=O)(=O)O | Active | 9 | 7 | 1 | 10 | 8 | – | – | – | – | – | –
2 | CCCCCO[C@H]1O[C@H](COS(=O)(=O)O)[C@@H](O[C@@H]2O[C@@H](C(=O)O)[C@@H](O[C@H]3O[C@H](COS(=O)(=O)O)[C@@H](O[C@@H]4O[C@@H](C(=O)O)[C@@H](O[C@H]5O[C@H](COS(=O)(=O)O)[C@@H](O[C@@H]6O[C@@H](C(=O)O)[C@@H](O)[C@H](O)[C@H]6OS(=O)(=O)O)[C@H](O)[C@H]5NC(C)=O)[C@H](O)[C@H]4OS(=O)(=O)O)[C@H](O)[C@H]3NC(C)=O)[C@H](O)[C@H]2OS(=O)(=O)O)[C@H](O)[C@H]1NC(C)=O | Active | – | – | 25000 | – | – | 30.7 | 77 | – | – | – | –
3 | CCCCCO[C@H]1O[C@H](COS(=O)(=O)O)[C@@H](O[C@@H]2O[C@@H](C(=O)O)[C@@H](O[C@H]3O[C@H](COS(=O)(=O)O)[C@@H](O[C@@H]4O[C@@H](C(=O)O)[C@@H](O[C@H]5O[C@H](COS(=O)(=O)O)[C@@H](O[C@@H]6O[C@@H](C(=O)O)[C@@H](O)[C@H](O)[C@H]6OS(=O)(=O)O)[C@H](O)[C@H]5NC(C)=O)[C@H](O)[C@H]4OS(=O)(=O)O)[C@H](O)[C@H]3NS(=O)(=O)O)[C@H](O)[C@H]2O)[C@H](O)[C@H]1NC(C)=O | – | – | 4 | 25000 | 7 | – | – | 24 | 3 | 47.2 | 61 | 18
